According to ChEMBL document CHEMBL4130456 (ACS Med Chem Lett, 2017):
pIC50: −log10 of the molar value. ≈ marks a conversion by molar mass, not a printed value.

Assays:
[1] = target: T1, Phosphatidylinositol 4,5-bisphosphate 3-kinase catalytic subunit delta isoform (Homo sapiens, UniProt O00329); assay: Inhibition of PI3Kdelta (unknown origin) using phosphatidyl inositol as substrate measured after 60 mins by Alexa Fluor647-labelled ADP tracer based TR-FRET assay
T1 sequence (O00329 whole entry): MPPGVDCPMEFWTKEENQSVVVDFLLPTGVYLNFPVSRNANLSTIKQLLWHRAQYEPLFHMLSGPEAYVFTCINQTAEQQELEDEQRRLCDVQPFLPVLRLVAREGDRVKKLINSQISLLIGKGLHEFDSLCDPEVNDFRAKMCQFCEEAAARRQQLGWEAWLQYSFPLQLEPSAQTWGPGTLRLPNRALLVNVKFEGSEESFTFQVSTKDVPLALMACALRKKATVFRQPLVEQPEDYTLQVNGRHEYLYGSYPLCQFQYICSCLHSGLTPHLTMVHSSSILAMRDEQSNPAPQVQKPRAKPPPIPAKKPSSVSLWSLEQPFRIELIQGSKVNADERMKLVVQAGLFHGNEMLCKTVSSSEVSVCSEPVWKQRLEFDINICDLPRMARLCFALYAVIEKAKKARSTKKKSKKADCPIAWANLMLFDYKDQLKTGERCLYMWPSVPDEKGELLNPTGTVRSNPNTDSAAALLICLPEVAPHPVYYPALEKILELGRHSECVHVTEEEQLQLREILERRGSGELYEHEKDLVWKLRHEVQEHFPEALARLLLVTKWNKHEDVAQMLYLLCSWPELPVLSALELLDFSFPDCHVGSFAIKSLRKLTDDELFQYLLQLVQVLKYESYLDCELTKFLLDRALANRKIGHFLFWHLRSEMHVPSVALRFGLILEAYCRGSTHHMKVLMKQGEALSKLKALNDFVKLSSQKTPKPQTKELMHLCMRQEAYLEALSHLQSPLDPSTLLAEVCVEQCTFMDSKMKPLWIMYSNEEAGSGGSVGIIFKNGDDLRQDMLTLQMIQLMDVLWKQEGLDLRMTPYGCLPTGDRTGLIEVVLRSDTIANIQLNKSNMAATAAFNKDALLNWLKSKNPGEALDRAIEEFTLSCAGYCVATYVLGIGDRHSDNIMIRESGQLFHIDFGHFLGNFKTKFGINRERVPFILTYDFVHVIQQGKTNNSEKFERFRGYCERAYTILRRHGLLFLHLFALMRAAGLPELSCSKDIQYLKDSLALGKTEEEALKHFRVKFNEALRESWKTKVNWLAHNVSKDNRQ

[2] = target: T2, Phosphatidylinositol 4,5-bisphosphate 3-kinase catalytic subunit beta isoform (Homo sapiens, UniProt P42338); assay: Inhibition of recombinant PI3Kbeta (unknown origin) using phosphatidyl inositol/n-Octyl-glucoside as substrate measured after 60 mins by KinaseGlo assay
T2 sequence (P42338 whole entry, canonical isoform): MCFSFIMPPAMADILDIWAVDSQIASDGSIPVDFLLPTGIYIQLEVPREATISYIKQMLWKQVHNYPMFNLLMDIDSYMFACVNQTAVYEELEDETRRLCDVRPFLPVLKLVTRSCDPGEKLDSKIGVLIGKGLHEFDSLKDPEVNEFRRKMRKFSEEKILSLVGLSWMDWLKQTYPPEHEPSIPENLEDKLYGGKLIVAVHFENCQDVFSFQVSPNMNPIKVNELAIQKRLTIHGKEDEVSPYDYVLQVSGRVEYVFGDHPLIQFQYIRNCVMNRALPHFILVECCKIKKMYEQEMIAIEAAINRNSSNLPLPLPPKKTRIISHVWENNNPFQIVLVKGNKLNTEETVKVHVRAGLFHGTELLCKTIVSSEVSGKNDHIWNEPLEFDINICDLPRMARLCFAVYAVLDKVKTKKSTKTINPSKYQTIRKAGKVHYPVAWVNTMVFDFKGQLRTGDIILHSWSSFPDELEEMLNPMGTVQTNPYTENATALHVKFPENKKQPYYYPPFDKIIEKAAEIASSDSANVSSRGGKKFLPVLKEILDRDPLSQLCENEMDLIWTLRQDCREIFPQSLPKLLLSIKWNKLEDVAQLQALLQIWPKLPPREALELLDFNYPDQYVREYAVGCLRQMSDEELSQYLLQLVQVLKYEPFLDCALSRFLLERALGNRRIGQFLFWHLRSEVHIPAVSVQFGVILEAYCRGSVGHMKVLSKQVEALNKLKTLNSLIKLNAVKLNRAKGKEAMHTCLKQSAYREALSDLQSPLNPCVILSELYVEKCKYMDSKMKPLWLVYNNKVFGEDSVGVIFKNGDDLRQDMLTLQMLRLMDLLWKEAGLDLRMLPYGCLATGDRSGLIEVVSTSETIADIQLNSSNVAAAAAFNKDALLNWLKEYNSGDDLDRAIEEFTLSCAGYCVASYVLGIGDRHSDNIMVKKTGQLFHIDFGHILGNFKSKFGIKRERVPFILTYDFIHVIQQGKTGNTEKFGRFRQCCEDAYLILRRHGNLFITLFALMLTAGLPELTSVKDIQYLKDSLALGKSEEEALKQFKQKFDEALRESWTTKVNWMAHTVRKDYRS

[3] = Equilibrium solubility of the compound at pH 6.8 by LC-MS/MS analysis; assay type: physicochemical; conditions: buffer
Summary of the method: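 High-throughput equilibrium solubility at pH 6.8, reported in mM.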

[4] = target: Phosphatidylinositol 4,5-bisphosphate 3-kinase catalytic subunit gamma isoform (Homo sapiens, UniProt P48736); assay: Inhibition of PI3Kgamma (unknown origin) using phosphatidyl inositol as substrate measured after 30 mins by Alexa Fluor647-labelled ADP tracer based TR-FRET assay
Phosphatidylinositol 4,5-bisphosphate 3-kinase catalytic subunit gamma isoform, sequence (P48736 whole entry, the tested form may be a part, canonical isoform): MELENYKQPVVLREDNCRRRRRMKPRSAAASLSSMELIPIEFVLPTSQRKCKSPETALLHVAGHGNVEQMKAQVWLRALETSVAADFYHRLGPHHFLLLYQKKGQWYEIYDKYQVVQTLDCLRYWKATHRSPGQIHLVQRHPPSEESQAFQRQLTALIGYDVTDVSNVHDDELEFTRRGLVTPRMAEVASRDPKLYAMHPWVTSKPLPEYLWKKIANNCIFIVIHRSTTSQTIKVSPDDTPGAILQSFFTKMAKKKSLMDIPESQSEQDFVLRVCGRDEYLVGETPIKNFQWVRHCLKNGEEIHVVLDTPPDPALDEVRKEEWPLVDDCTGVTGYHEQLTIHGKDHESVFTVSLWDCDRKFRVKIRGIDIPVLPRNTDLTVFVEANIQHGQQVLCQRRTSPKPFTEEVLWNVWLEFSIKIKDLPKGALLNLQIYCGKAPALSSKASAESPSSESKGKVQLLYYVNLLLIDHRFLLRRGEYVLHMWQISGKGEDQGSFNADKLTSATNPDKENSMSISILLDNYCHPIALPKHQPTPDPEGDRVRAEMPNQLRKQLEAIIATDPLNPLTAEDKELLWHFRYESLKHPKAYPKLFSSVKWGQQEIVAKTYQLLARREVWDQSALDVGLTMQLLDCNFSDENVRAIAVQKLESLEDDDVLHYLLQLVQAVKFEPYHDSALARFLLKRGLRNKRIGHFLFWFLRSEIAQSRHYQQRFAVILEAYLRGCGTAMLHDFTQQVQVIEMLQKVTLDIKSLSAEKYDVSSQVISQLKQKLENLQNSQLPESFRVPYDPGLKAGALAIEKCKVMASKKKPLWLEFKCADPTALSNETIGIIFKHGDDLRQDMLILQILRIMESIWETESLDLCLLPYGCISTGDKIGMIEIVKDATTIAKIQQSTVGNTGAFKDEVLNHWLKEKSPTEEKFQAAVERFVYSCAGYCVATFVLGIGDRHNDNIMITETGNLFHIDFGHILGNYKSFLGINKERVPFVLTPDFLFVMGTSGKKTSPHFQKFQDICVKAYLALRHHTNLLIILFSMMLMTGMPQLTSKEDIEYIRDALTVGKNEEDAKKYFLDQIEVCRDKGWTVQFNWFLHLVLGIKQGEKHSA

[5] = target: T2, Phosphatidylinositol 4,5-bisphosphate 3-kinase catalytic subunit beta isoform; assay: Inhibition of recombinant human myristoylated PI3Kbeta catalytic domain expressed in Rat1 cells assessed as reduction in Akt phosphorylation at […] residue after 1 hr by alpha screen Surefire assay; assay type: cell-based
[6] = target: T1, Phosphatidylinositol 4,5-bisphosphate 3-kinase catalytic subunit delta isoform; assay: Inhibition of recombinant human myristoylated PI3Kdelta catalytic domain expressed in Rat1 cells assessed as reduction in Akt phosphorylation at […] residue after 1 hr by alpha screen Surefire assay; assay type: cell-based
[7] = Intrinsic clearance in rat liver microsomes assessed per mg protein; assay type: ADME, microsome; conditions: read-out: CLH
[8] = target: T3, Phosphatidylinositol 4,5-bisphosphate 3-kinase catalytic subunit alpha isoform (Homo sapiens, UniProt P42336); assay: Inhibition of recombinant PI3Kalpha (unknown origin) using phosphatidyl inositol/n-Octyl-glucoside as substrate measured after 30 mins by KinaseGlo assay
T3 sequence (P42336 whole entry, the tested form may be a part, canonical isoform): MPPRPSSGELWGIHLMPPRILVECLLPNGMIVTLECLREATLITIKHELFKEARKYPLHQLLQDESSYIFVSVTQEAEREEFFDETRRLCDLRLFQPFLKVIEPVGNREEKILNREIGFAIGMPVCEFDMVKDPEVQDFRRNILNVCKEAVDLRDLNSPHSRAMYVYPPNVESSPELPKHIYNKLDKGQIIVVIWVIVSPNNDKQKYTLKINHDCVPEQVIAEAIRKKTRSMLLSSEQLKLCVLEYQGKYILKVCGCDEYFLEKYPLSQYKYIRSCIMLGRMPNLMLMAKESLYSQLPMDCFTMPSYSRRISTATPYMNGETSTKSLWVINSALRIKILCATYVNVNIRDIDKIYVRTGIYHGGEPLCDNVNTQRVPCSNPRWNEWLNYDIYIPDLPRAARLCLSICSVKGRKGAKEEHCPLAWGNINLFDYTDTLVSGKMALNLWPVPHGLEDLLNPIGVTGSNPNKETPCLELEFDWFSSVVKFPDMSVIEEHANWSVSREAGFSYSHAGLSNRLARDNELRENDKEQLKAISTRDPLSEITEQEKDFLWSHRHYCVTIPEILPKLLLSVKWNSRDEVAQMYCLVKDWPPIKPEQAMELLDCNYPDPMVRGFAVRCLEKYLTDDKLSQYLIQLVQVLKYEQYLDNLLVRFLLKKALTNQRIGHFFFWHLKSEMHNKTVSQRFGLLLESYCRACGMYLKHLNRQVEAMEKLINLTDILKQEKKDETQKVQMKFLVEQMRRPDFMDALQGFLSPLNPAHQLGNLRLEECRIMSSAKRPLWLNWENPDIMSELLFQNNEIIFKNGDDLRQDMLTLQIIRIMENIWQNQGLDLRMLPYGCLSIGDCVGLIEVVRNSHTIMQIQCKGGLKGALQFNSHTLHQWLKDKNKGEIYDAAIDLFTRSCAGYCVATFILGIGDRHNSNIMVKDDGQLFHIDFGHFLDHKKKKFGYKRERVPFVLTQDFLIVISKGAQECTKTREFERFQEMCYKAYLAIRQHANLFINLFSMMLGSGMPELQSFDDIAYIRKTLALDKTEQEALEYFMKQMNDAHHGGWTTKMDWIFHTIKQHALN

[9] = target: T3, Phosphatidylinositol 4,5-bisphosphate 3-kinase catalytic subunit alpha isoform; assay: Inhibition of recombinant human myristoylated PI3Kalpha catalytic domain expressed in Rat1 cells assessed as reduction in Akt phosphorylation at […] residue after 1 hr by alpha screen Surefire assay; assay type: cell-based
[10] = Lipophilicity, log P of the compound by artificial membrane based assay; assay type: physicochemical
[11] = Inhibition of PI3Kdelta in 50% rat blood assessed as reduction in anti-IgM stimulated CD86 expression pretreated for 1 hr followed by anti-IgM stimulation after 24 hrs by flow cytometric analysis
Summary of the method: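 Rat 50% whole blood; B cells stimulated with anti-IgM/IL-4; readouts pAKT or CD86.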

[12] = target: T4, Phosphatidylinositol 4,5-bisphosphate 3-kinase catalytic subunit delta isoform (Mus musculus, UniProt O35904); assay: Inhibition of PI3Kdelta in Balb/c mouse splenocytes assessed as reduction in anti-IgM stimulated CD86 expression pretreated for 1 hr followed by anti-IgM stimulation after 24 hrs by flow cytometric analysis; assay type: cell-based
T4 sequence (O35904 whole entry): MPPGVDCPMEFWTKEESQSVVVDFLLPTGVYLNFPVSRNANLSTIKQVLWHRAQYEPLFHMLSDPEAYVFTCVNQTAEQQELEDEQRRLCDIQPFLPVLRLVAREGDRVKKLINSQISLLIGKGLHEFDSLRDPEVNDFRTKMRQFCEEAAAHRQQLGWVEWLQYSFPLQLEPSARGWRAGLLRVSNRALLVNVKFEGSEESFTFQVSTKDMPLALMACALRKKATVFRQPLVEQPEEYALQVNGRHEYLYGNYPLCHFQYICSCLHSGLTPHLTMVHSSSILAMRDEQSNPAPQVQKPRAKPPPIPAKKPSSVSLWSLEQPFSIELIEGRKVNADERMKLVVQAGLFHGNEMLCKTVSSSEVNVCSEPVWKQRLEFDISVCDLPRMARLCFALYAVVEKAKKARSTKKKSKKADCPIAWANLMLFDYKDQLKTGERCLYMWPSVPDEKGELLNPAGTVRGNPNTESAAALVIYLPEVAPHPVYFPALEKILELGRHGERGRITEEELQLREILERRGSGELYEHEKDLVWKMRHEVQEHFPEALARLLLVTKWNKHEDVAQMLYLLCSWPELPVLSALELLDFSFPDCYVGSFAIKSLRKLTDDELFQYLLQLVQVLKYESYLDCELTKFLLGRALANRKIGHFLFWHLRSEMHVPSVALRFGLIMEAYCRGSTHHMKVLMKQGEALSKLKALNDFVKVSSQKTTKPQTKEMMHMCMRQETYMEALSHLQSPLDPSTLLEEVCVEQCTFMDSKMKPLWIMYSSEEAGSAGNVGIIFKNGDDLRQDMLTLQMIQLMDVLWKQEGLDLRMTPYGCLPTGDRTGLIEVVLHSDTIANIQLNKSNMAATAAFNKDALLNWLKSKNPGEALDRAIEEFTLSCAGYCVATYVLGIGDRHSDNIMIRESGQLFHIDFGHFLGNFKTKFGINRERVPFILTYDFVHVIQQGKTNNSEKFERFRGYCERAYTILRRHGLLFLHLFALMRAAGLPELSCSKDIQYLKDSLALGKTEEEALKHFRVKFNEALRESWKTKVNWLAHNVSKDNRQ

Row | Compound | pIC50 [1] | pIC50 [2] | solubility thermodynamic [3] | pIC50 [4] | pIC50 [5] | pIC50 [6] | microsomal CLint [7] | pIC50 [8] | pIC50 [9] | logP [10] | pIC50 [11] | pIC50 [12]
1 | CCC(=O)N1CC[C@H](Oc2ncnc3c2CN(c2ccc(OC)nc2)CC3)C1 | 6.88 | 5.05 | > 1000 µM | < 5.04 | < 5.00 | 5.27 | 35 µL/min/mg | 5.18 | < 5.00 | 2.2 | – | –
2 | COc1ncc(N2CCc3ncnc(N[C@H]4CCN(C(=O)C5CCOCC5)C4)c3C2)cc1C(F)(F)F | 8.40 | 6.52 | 240 µM (≈ 122 µg/mL) | 5.97 | 5.40 | – | 41 µL/min/mg | 7.36 | 5.67 | 2.9 | 7.80 | 7.82
3 | COc1ccc(N2CCc3ncnc(-c4cccc(OC5CCN(C(C)=O)CC5)c4)c3C2)cn1 | 7.08 | 5.05 | > 1000 µM | < 5.04 | < 5.00 | 6.43 | 197 µL/min/mg | 5.69 | 5.04 | 2.2 | – | –
4 | COc1ccc(N2CCc3ncnc(-c4cccc(C(=O)N5CCN(C(C)=O)CC5)c4)c3C2)cn1 | 7.19 | < 5.04 | > 1000 µM | < 5.04 | < 5.00 | 5.58 | 91 µL/min/mg | 5.16 | < 5.00 | 0.7 | – | –
5 | COc1ncc(N2CCc3ncnc(N[C@H]4CCN(C(=O)C5CCOCC5)C4)c3C2)cc1C | 7.52 | 5.69 | > 1000 µM | 5.48 | 5.01 | 6.45 | 22 µL/min/mg | – | – | 2.6 | 7.13 | 7.04
6 | CCC(=O)N1CC[C@H](Nc2ncnc3c2CN(c2cnc(OC)c(C)c2)CC3)C1 | – | 6.02 | > 1000 µM | – | 5.10 | – | – | – | 5.13 | 2.8 | 7.14 | 7.06
7 | CCC(=O)N1CC[C@H](Oc2ncnc3c2CN(c2cnc(OC)c(C(F)(F)F)c2)CC3)C1 | 7.57 | 5.77 | 80 µM (≈ 36.1 µg/mL) | < 5.04 | 5.51 | 6.88 | 160 µL/min/mg | – | 5.59 | 3.1 | – | –
8 | COc1ncc(N2CCc3ncnc(O[C@H]4CCN(C(=O)C5CCOCC5)C4)c3C2)cc1C | 7.12 | 5.38 | > 1000 µM | 5.18 | 5.17 | 6.84 | 60 µL/min/mg | – | – | 1.7 | 7.04 | 7.01
9 | COc1ncc(N2CCc3ncnc(O[C@H]4CCN(C(=O)C5CCOCC5)C4)c3C2)cc1C(F)(F)F | 7.55 | 5.88 | 270 µM (≈ 137 µg/mL) | < 5.04 | 5.45 | 7.43 | 149 µL/min/mg | – | 5.45 | 2.2 | 7.24 | 7.08
